Measurements taken from ChEMBL document CHEMBL4196181, “Flabellipparicine, a Flabelliformide-Apparicine-Type Bisindole Alkaloid from Tabernaemontana divaricata” (J Nat Prod, 2018).
Calls of active or inactive are those of the source. No cut-off for these calls is given here.

Assays:
[1] = tested on: MCF7; assay: Cytotoxicity against human MCF7 cells after 72 hrs by sulforhodamine B assay; assay type: functional, cell-based; settings: for IC50: MCF7, 72 h
How it was run: (§1)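 Antiproliferative test on MCF-7 human breast adenocarcinoma and A-549 human lung carcinoma cells. SN38 (7-ethyl-10-hydroxycamptothecin) served as positive control. IC50 is the concentration giving 50% inhibition of cell growth, calculated by a literature procedure.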

[2] = tested on: A549; assay: Cytotoxicity against human A549 cells after 72 hrs by sulforhodamine B assay; assay type: functional, cell-based; settings: for IC50: A549, 72 h; how it was run: as §1

Row | Structure (SMILES) | Activity [1] | Activity [2] | IC50 [1] | IC50 [2]
1 | CCC1C[C@@H]2C[C@@]3(C(=O)OC)C4=Nc5ccccc5[C@@]4(O)CCN([C@@H]13)[C@H]2CC(C)=O (stereo partly specified) | inactive | inactive |  | 
2 | C=C1c2[nH]c3ccccc3c2CN2CC[C@H]1/C(=C\C)C2 | inactive | inactive |  | 
3 | C/C=C1/C[N+]2(C)[C@@H]3Cc4c([nH]c5ccccc45)[C@]2(c2ccc4c5c([nH]c4c2)[C@]2(C(=O)OC)C[C@H]4C[C@H](CC)[C@@H]2N(CC5)C4)C[C@H]1[C@H]3C(=O)OC |  |  | 7300 nM | 1200 nM
4 | CCc1c2c(nc3ccc(O)cc13)-c1cc3c(c(=O)n1C2)COC(=O)[C@]3(O)CC [7-ETHYL-10-HYDROXYCAMPTOTHECIN] |  |  | < 0.1 nM | 200 nM
5 | C/C=C1/C[N+]2(C)[C@@H]3Cc4c([nH]c5ccccc45)[C@]2(c2ccc4c5c([nH]c4c2)[C@@H]2C[C@H]4C[C@H](CC)[C@@H]2N(CC5)C4)C[C@H]1[C@H]3C(=O)OC |  |  | 1300 nM | 3200 nM
6 | CC[C@@H]1CN(C)[C@@H]2Cc3c([nH]c4ccccc34)[C@H](c3ccc4c(c3)N=C3[C@@H]5C[C@H]6C[C@H](CC)[C@@H]5N(CC[C@@]34O)C6)C[C@H]1[C@H]2C(=O)OC |  |  | 1300 nM | > 10000 nM
7 | C/C=C1/CN2CC[C@@H]1/C(=C\[C@@H]1C[C@@H]3/C(=C\C)CN(C)[C@H](Cc4c1[nH]c1ccccc41)[C@@H]3C(=O)OC)c1[nH]c3ccccc3c1C2 |  |  | 1300 nM | 4000 nM
8 | C/C=C1/CN2CC[C@@H]1[C@@]1(C[C@H]3C[C@@H]4/C(=C\Cc5c3n1c1ccccc51)C(=O)N(C)C[C@@H]4CC)c1[nH]c3ccccc3c1C2 |  |  | > 10000 nM | 7500 nM
9 | C/C=C1/CN2CC[C@@H]1/C(=C\[C@@H]1C[C@@H]3[C@H](CC)CN(C)[C@H](Cc4c1[nH]c1ccccc41)[C@@H]3C(=O)OC)c1[nH]c3ccccc3c1C2 |  |  | 800 nM | 8100 nM
10 | CC[C@H]1CN2CCc3cc(OC)c(OC)cc3[C@@H]2C[C@@H]1C[C@H]1NCCc2c1[nH]c1ccccc21 |  |  | 2 nM | 90 nM
11 | CC[C@@H]1CN(C)[C@@H]2Cc3c([nH]c4ccccc34)[C@H](c3ccc4c5c([nH]c4c3)[C@]3(C(=O)OC)C[C@H]4C[C@H](CC)[C@@H]3N(CC5)[C@H]4CC(C)=O)C[C@H]1[C@H]2C(=O)OC |  |  | 1300 nM | 1200 nM
12 | CC[C@H]1[C@@H]2CCN3CC[C@@]4(C(=C2C(=O)OC)Nc2ccccc24)[C@@H]13 | inactive | inactive |  | 
13 | CC[C@@H]1CN(C)[C@@H]2Cc3c([nH]c4ccccc34)[C@H](c3ccc4c5c([nH]c4c3)[C@]3(C(=O)OC)C[C@H]4C[C@H](CC)[C@@H]3N(CC5)C4)C[C@H]1[C@H]2C(=O)OC |  |  | 5400 nM | > 10000 nM
